ChEMBL document CHEMBL1147959, “N- and S-alpha-l-arabinopyranosyl[1,2,4]triazolo[3,4-b][1,3,4]thiadiazoles. First synthesis and biological evaluation” (2007)
Values after ≈ are worked out from the molar mass of the structure shown.

How the values were obtained:
Format in all cases: functional
Escherichia coli [1] = test: Antibacterial activity against Escherichia coli ATCC 23556 at 5 mg/mL by diffusion agar method; conditions: read-out: IZ
How it was run: (§1)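 Agar diffusion. Compounds and standard drugs were dissolved in DMSO at 5 mg/mL and diluted to 5, 2.5 and 1 mg/mL. Hundred microlitres of each concentration was applied. Inhibition was scored against the control: 0.1–0.5 cm beyond control = +, 0.6–1.0 cm = ++, 1.0–1.5 cm = +++, 0 = not detected.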

Staphylococcus aureus [2] = test: Antibacterial activity against Staphylococcus aureus ATCC 25923 at 5 mg/mL by diffusion agar method; conditions: read-out: IZ; how it was run: as §1
Penicillium italicum [3] = test: Antifungal activity against Penicillium italicum ATCC 48114 by broth dilution method
How it was run: (§2)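 MIC by twofold serial broth dilution. Compounds were dissolved in DMSO at 1.6 mg/mL as stock. Dilutions in Mueller–Hinton broth and Sabouraud dextrose broth ran from 800 down to 0.78. Inoculated broth containing DMSO alone at the same dilutions served as control. Gentamycin and griseofulvin were the reference drugs.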

Escherichia coli [4] = test: Antibacterial activity against Escherichia coli ATCC 23556 by broth dilution method; how it was run: as §2
Staphylococcus aureus [5] = test: Antibacterial activity against Staphylococcus aureus ATCC 25923 by broth dilution method; how it was run: as §2
Penicillium italicum [6] = test: Antifungal activity against Penicillium italicum ATCC 48114 at 5 mg/mL by diffusion agar method; conditions: read-out: IZ; how it was run: as §1
Bacillus subtilis [7] = test: Antibacterial activity against Bacillus subtilis ATCC 6633 at 5 mg/mL by diffusion agar method; conditions: read-out: IZ; how it was run: as §1
Aspergillus fumigatus [8] = test: Antifungal activity against Aspergillus fumigatus ATCC 96918 by broth dilution method; how it was run: as §2
Pseudomonas aeruginosa [9] = test: Antibacterial activity against Pseudomonas aeruginosa ATCC 10145 at 1 mg/mL by diffusion agar method; conditions: read-out: IZ; how it was run: as §1
[10] = tested on: Syncephalastrum racemosum; test: Antifungal activity against Syncephalastrum racemosum ATCC 18192 at 2.5 mg/mL by diffusion agar method; conditions: read-out: IZ; how it was run: as §1
Penicillium italicum [11] = test: Antifungal activity against Penicillium italicum ATCC 48114 at 2.5 mg/mL by diffusion agar method; conditions: read-out: IZ; how it was run: as §1
Bacillus subtilis [12] = test: Antibacterial activity against Bacillus subtilis ATCC 6633 at 2.5 mg/mL by diffusion agar method; conditions: read-out: IZ; how it was run: as §1
Bacillus subtilis [13] = test: Antibacterial activity against Bacillus subtilis ATCC 6633 at 1 mg/mL by diffusion agar method; conditions: read-out: IZ; how it was run: as §1
Aspergillus fumigatus [14] = test: Antifungal activity against Aspergillus fumigatus ATCC 96918 at 2.5 mg/mL by diffusion agar method; conditions: read-out: IZ; how it was run: as §1
Staphylococcus aureus [15] = test: Antibacterial activity against Staphylococcus aureus ATCC 25923 at 2.5 mg/mL by diffusion agar method; conditions: read-out: IZ; how it was run: as §1
Pseudomonas aeruginosa [16] = test: Antibacterial activity against Pseudomonas aeruginosa ATCC 10145 at 5 mg/mL by diffusion agar method; conditions: read-out: IZ; how it was run: as §1
Staphylococcus aureus [17] = test: Antibacterial activity against Staphylococcus aureus ATCC 25923 at 1 mg/mL by diffusion agar method; conditions: read-out: IZ; how it was run: as §1
Escherichia coli [18] = test: Antibacterial activity against Escherichia coli ATCC 23556 at 2.5 mg/mL by diffusion agar method; conditions: read-out: IZ; how it was run: as §1
Pseudomonas aeruginosa [19] = test: Antibacterial activity against Pseudomonas aeruginosa ATCC 10145 by broth dilution method
How it was run: (§3)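 MIC by twofold serial broth dilution. Compounds were dissolved in DMSO as a 1.6 mg/mL stock and diluted in Mueller-Hinton broth or Sabouraud dextrose broth to 800, 400, 200, 100, 50, 25, 12.5, 6.25, 3.12, 1.56 and 0.78. A control of inoculated broth with DMSO alone at the same dilutions was included. Gentamycin and griseofulvin served as reference drugs.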

Aspergillus fumigatus [20] = test: Antifungal activity against Aspergillus fumigatus ATCC 96918 at 5 mg/mL by diffusion agar method; conditions: read-out: IZ; how it was run: as §1
[21] = tested on: Syncephalastrum racemosum; test: Antifungal activity against Syncephalastrum racemosum ATCC 18192 by broth dilution method; how it was run: as §2
Bacillus subtilis [22] = test: Antibacterial activity against Bacillus subtilis ATCC 6633 by broth dilution method; how it was run: as §3
Pseudomonas aeruginosa [23] = test: Antibacterial activity against Pseudomonas aeruginosa ATCC 10145 at 2.5 mg/mL by diffusion agar method; conditions: read-out: IZ; how it was run: as §1
[24] = tested on: Syncephalastrum racemosum; test: Antifungal activity against Syncephalastrum racemosum ATCC 18192 at 5 mg/mL by diffusion agar method; conditions: read-out: IZ; how it was run: as §1
Aspergillus fumigatus [25] = test: Antifungal activity against Aspergillus fumigatus ATCC 96918 at 1 mg/mL by diffusion agar method; conditions: read-out: IZ; how it was run: as §1
Candida albicans [26] = test: Antimicrobial activity against Candida albicans ATCC 14053 at 5 mg/mL by diffusion agar method; conditions: read-out: IZ; how it was run: as §1
Candida albicans [27] = test: Antimicrobial activity against Candida albicans ATCC 14053 at 2.5 mg/mL by diffusion agar method; conditions: read-out: IZ; how it was run: as §1
Escherichia coli [28] = test: Antibacterial activity against Escherichia coli ATCC 23556 at 1 mg/mL by diffusion agar method; conditions: read-out: IZ; how it was run: as §1
Candida albicans [29] = test: Antimicrobial activity against Candida albicans ATCC 14053 at 1 mg/mL by diffusion agar method; conditions: read-out: IZ; how it was run: as §1
Candida albicans [30] = test: Antimicrobial activity against Candida albicans ATCC 14053 by broth dilution method; how it was run: as §2
[31] = tested on: Syncephalastrum racemosum; test: Antifungal activity against Syncephalastrum racemosum ATCC 18192 at 1 mg/mL by diffusion agar method; conditions: read-out: IZ; how it was run: as §1
Penicillium italicum [32] = test: Antifungal activity against Penicillium italicum ATCC 48114 at 1 mg/mL by diffusion agar method; conditions: read-out: IZ; how it was run: as §1

Row | Compound | zone of inhibition at 5000 µg/mL (Escherichia coli [1]) [mm] | zone of inhibition at 5000 µg/mL (Staphylococcus aureus [2]) [mm] | MIC (Penicillium italicum [3]) [µg/mL] | MIC (Escherichia coli [4]) [µg/mL] | MIC (Staphylococcus aureus [5]) [µg/mL] | zone of inhibition at 5000 µg/mL (Penicillium italicum [6]) [mm] | zone of inhibition at 5000 µg/mL (Bacillus subtilis [7]) [mm] | MIC (Aspergillus fumigatus [8]) [µg/mL] | zone of inhibition at 1000 µg/mL (Pseudomonas aeruginosa [9]) [mm] | zone of inhibition at 2500 µg/mL [10] [mm] | zone of inhibition at 2500 µg/mL (Penicillium italicum [11]) [mm] | zone of inhibition at 2500 µg/mL (Bacillus subtilis [12]) [mm] | zone of inhibition at 1000 µg/mL (Bacillus subtilis [13]) [mm] | zone of inhibition at 2500 µg/mL (Aspergillus fumigatus [14]) [mm] | zone of inhibition at 2500 µg/mL (Staphylococcus aureus [15]) [mm] | zone of inhibition at 5000 µg/mL (Pseudomonas aeruginosa [16]) [mm] | zone of inhibition at 1000 µg/mL (Staphylococcus aureus [17]) [mm] | zone of inhibition at 2500 µg/mL (Escherichia coli [18]) [mm] | MIC (Pseudomonas aeruginosa [19]) [µg/mL] | zone of inhibition at 5000 µg/mL (Aspergillus fumigatus [20]) [mm] | other results
1 | CC(=O)O[C@@H]1[C@@H](OC(C)=O)[C@H](n2nc3sc(-c4ccc(Cl)cc4)nn3c2=S)OC[C@@H]1OC(C)=O | 1 | 1 | > 1600 | > 1600 | > 1600 | 1 | – | – | – | – | – | – | – | – | – | – | – | – | – | – | –
2 | CC(=O)O[C@@H]1[C@@H](OC(C)=O)[C@H](Sc2nnc3sc(-c4ccc(Cl)cc4)nn23)OC[C@@H]1OC(C)=O | 1 | 1 | 1600 (≈ 3040 µM) | 1600 (≈ 3040 µM) | 25 (≈ 47.4 µM) | 1 | 1 | 25 (≈ 47.4 µM) | 1 | 1 | 1 | 1 | 1 | 1 | 1 | 1 | 1 | 1 | 12.5 (≈ 23.7 µM) | 1 | MIC [21]: 1600 µg/mL (≈ 3040 µM); MIC (Bacillus subtilis [22]): 25 µg/mL (≈ 47.4 µM); zone of inhibition at 2500 µg/mL (Pseudomonas aeruginosa [23]): 1 mm; zone of inhibition at 5000 µg/mL [24]: 1 mm; zone of inhibition at 1000 µg/mL (Aspergillus fumigatus [25]): 1 mm
3 | O=C(N[C@H](CO)[C@H](O)c1ccc([N+](=O)[O-])cc1)C(Cl)Cl [CHLORAMPHENICOL] | 6 | 6 | – | – | – | – | 10 | – | 6 | – | – | 10 | 6 | – | 6 | 10 | 6 | 6 | – | – | zone of inhibition at 5000 µg/mL (Candida albicans [26]): 6 mm; zone of inhibition at 2500 µg/mL (Pseudomonas aeruginosa [23]): 10 mm; zone of inhibition at 2500 µg/mL (Candida albicans [27]): 6 mm; zone of inhibition at 1000 µg/mL (Escherichia coli [28]): 6 mm; zone of inhibition at 1000 µg/mL (Candida albicans [29]): 6 mm
4 | COC1=CC(=O)C[C@@H](C)[C@]12Oc1c(Cl)c(OC)cc(OC)c1C2=O [GRISEOFULVIN] | – | – | 50 (≈ 142 µM) | – | – | – | – | 50 (≈ 142 µM) | – | – | – | – | – | – | – | – | – | – | – | – | MIC (Candida albicans [30]): 50 µg/mL (≈ 142 µM); MIC [21]: 50 µg/mL (≈ 142 µM)
5 | CN(C/C=C/C#CC(C)(C)C)Cc1cccc2ccccc12 [TERBINAFINE] | – | – | – | – | – | 10 | – | – | – | 10 | 10 | – | – | 10 | – | – | – | – | – | 10 | zone of inhibition at 1000 µg/mL [31]: 10 mm; zone of inhibition at 1000 µg/mL (Penicillium italicum [32]): 6 mm; zone of inhibition at 5000 µg/mL [24]: 10 mm; zone of inhibition at 1000 µg/mL (Aspergillus fumigatus [25]): 6 mm
6 | GENTAMICIN | – | – | – | 12.5 | 3.12 | – | – | – | – | – | – | – | – | – | – | – | – | – | 12.5 | – | MIC (Bacillus subtilis [22]): 1.56 µg/mL
